ChEMBL document CHEMBL4138257, “Long-Lasting and Fast-Acting in Vivo Efficacious Antiplasmodial Azepanylcarbazole Amino Alcohol” (ACS Med Chem Lett, 2017)
Values after ≈ are worked out from the molar mass of the structure shown. Active and inactive are the calls of the source. The rule behind the calls is not given here.

Tests used:
[1] = Dissociation constant, pKa of the compound at pH 1.5; format: physicochemical
Plasmodium falciparum [2] = assay: Antiplasmodial activity against Plasmodium falciparum 3D7 infected in human erythrocytes engrafted in NOD-SCID IL-2Rgamma null mouse assessed as reduction in blood parasitemia administered as single dose via oral gavage […] by flow cytometry; format: functional; conditions: 3D7, po
In short: (§1)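 SCID mice engrafted with human erythrocytes, infected with P. falciparum 3D7; single oral dose of 1, 3, 10 or 30 mg·kg-1 given day 3 after infection. Parasitemia measured by flow cytometry, lower limit of quantification 0.01; vehicle group n=3; chloroquine positive control. ED90 and AUC_ED90 are taken as the reduction at day 7 after infection versus vehicle-treated mice.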

Plasmodium falciparum [3] = assay: Antiplasmodial activity against Plasmodium falciparum NF54 infected in human erythrocytes after 72 hrs by [3H]-hypoxanthine incorporation assay; format: functional, organism-based
Plasmodium falciparum [4] = assay: Antiplasmodial activity against Plasmodium falciparum 3D7A infected in red blood cells at 2 times EC90; format: functional, organism-based
[5] = Lipophilicity, log P of the compound; format: physicochemical; conditions: octanol/water
[6] = Octanol-phosphate buffer partition co-efficient, log D of the compound at pH 7.4 after 1 hr by HPLC analysis; format: physicochemical
Plasmodium falciparum [7] = assay: Antiplasmodial activity against Plasmodium falciparum K1 infected in human erythrocytes after 72 hrs by [3H]-hypoxanthine incorporation assay; format: functional, organism-based
Plasmodium falciparum [8] = assay: Antiplasmodial activity against Plasmodium falciparum HB3 infected in human erythrocytes after 72 hrs by [3H]-hypoxanthine incorporation assay; format: functional, organism-based
Plasmodium falciparum [9] = assay: Antiplasmodial activity against Plasmodium falciparum 7G8 infected in human erythrocytes after 72 hrs by [3H]-hypoxanthine incorporation assay; format: functional, organism-based
Plasmodium falciparum [10] = assay: Antiplasmodial activity against Plasmodium falciparum TM90C2B infected in human erythrocytes after 72 hrs by [3H]-hypoxanthine incorporation assay; format: functional, organism-based
Plasmodium falciparum [11] = assay: Antiplasmodial activity against Plasmodium falciparum D6 infected in human erythrocytes after 72 hrs by [3H]-hypoxanthine incorporation assay; format: functional, organism-based
Plasmodium falciparum [12] = assay: Antiplasmodial activity against Plasmodium falciparum V1/S infected in human erythrocytes after 72 hrs by [3H]-hypoxanthine incorporation assay; format: functional, organism-based
Plasmodium falciparum [13] = assay: Antiplasmodial activity against Plasmodium falciparum Dd2 infected in human erythrocytes after 72 hrs by [3H]-hypoxanthine incorporation assay; format: functional, organism-based
Plasmodium falciparum [14] = assay: Antiplasmodial activity against Plasmodium falciparum FCB infected in human erythrocytes after 72 hrs by [3H]-hypoxanthine incorporation assay; format: functional, organism-based
[15] = Ratio of EC50 for Plasmodium falciparum K1 infected in human erythrocytes to EC50 for Plasmodium falciparum NF54 infected in human erythrocytes; format: functional
[16] = Ratio of EC50 for Plasmodium falciparum HB3 infected in human erythrocytes to EC50 for Plasmodium falciparum NF54 infected in human erythrocytes; format: functional
[17] = Ratio of EC50 for Plasmodium falciparum 7G8 infected in human erythrocytes to EC50 for Plasmodium falciparum NF54 infected in human erythrocytes; format: functional
[18] = Ratio of EC50 for Plasmodium falciparum TM90C2B infected in human erythrocytes to EC50 for Plasmodium falciparum NF54 infected in human erythrocytes; format: functional
[19] = Ratio of EC50 for Plasmodium falciparum D6 infected in human erythrocytes to EC50 for Plasmodium falciparum NF54 infected in human erythrocytes; format: functional
[20] = Ratio of EC50 for Plasmodium falciparum V1/S infected in human erythrocytes to EC50 for Plasmodium falciparum NF54 infected in human erythrocytes; format: functional
[21] = Ratio of EC50 for Plasmodium falciparum Dd2 infected in human erythrocytes to EC50 for Plasmodium falciparum NF54 infected in human erythrocytes; format: functional
[22] = Ratio of EC50 for Plasmodium falciparum FCB infected in human erythrocytes to EC50 for Plasmodium falciparum NF54 infected in human erythrocytes; format: functional
Plasmodium falciparum [23] = assay: Ratio of EC90 for Plasmodium falciparum NF54 infected in human erythrocytes to EC50 for Plasmodium falciparum NF54 infected in human erythrocytes; format: functional
Plasmodium falciparum [24] = assay: Antiplasmodial activity against Plasmodium falciparum 3D7A infected in red blood cells assessed as log reduction in parasite viability at 10 times EC50 after 48 hrs by [3H]-hypoxanthine incorporation assay; format: functional
In short: (§2)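 In vitro parasite reduction ratio (PRR) assay on P. falciparum 3D7A-infected erythrocytes exposed to drug at 10× or 3× EC50. Viability of treated parasites was measured by limiting serial dilution followed by monitoring of re-growth. Killing was expressed as log-unit reduction in viable parasites after 48 h.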

Plasmodium falciparum [25] = assay: Antiplasmodial activity against Plasmodium falciparum 3D7A infected in red blood cells assessed as log reduction in parasite viability at 3 times EC50 after 48 hrs by [3H]-hypoxanthine incorporation assay; format: functional; in short: as §2
Plasmodium falciparum [26] = assay: Antiplasmodial activity against schizont stage of Plasmodium falciparum 3D7A infected in red blood cells assessed as reduction in parasite viability at 3 to 10 times EC50 after 48 hrs by [3H]-hypoxanthine incorporation assay relative to ring stage; format: functional
[27] = Kinetic solubility of the compound in PBS at pH 7.4 after 24 hrs by HPLC analysis; format: physicochemical; conditions: read-out: Kinetic_solubility
[28] = Kinetic solubility of the compound in FaSSIF at pH 6.5 after 24 hrs by HPLC analysis; format: physicochemical; conditions: read-out: Kinetic_solubility
[29] = Kinetic solubility of the compound in FeSSIF at pH 5 after 24 hrs by HPLC analysis; format: physicochemical; conditions: read-out: Kinetic_solubility
[30] = Intrinsic clearance in human microsomes assessed per mg protein; format: ADME, Microsome
[31] = Intrinsic clearance in mouse microsomes assessed per mg protein; format: ADME, Microsome
[32] = Intrinsic clearance in rat microsomes assessed per mg protein; format: ADME, Microsome
[33] = Intrinsic clearance in monkey microsomes assessed per mg protein; format: ADME, Macaca mulatta, Microsome; conditions: rhesus monkey
[34] = Intrinsic clearance in dog microsomes assessed per mg protein; format: ADME, Canis lupus familiaris, Microsome
[35] = Apparent permeability of the compound in human Caco2 cells at 20 uM after 4 hrs in presence of human plasma by LC-MS analysis; format: ADME, cell-based; conditions: Caco-2
In short: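 Caco-2 permeability measured with human plasma in both donor and acceptor compartments to reduce non-specific binding. Papp corrected for the unbound concentration under these conditions; efflux ratio also reported.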

[36] = Efflux ratio of apparent permeability from basolateral to apical side over apical to basolateral side in human Caco2 cells at 20 uM after 4 hrs in presence of human plasma by LC-MS analysis; format: ADME, cell-based; conditions: Caco-2
In short: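 Caco-2 permeability was run with human plasma on both donor and acceptor sides to reduce non-specific binding. Apparent permeability (Papp, ×10^-6 cm/s) was corrected for the unbound concentration, and an efflux ratio was reported.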

[37] = Fraction unbound in human plasma at 1000 ng/mL by LC-MS analysis; format: ADME, cell-free
[38] = Fraction unbound in dog plasma at 1000 ng/mL by LC-MS analysis; format: ADME, cell-free, Canis lupus familiaris
[39] = Fraction unbound in rat plasma at 1000 ng/mL by LC-MS analysis; format: ADME, cell-free
[40] = Fraction unbound in mouse plasma at 1000 ng/mL by LC-MS analysis; format: ADME, cell-free
[41] = Ratio of drug uptake in human blood to plasma; format: ADME; conditions: blood and plasma
[42] = Ratio of drug uptake in mouse blood to plasma; format: ADME; conditions: blood and plasma
[43] = Stability in human hepatocytes assessed as parent compound remaining after 5 hrs; format: ADME, cell-based, Hepatocyte; conditions: read-out: Stability
In short: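 Human hepatocyte incubation extended to 5 h; parent remaining and metabolite formation assessed.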

[44] = Half life in CD1 mouse at 0.5 mg/kg, po measured for 14 days; format: ADME, organism-based; conditions: in vivo
In short: (§3)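 Single po administration, mouse dose 0.5 mg·kg-1; plasma concentrations followed to obtain Cmax time and half-life. Bioavailability derived against single iv dosing.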

[45] = Clearance in CD1 mouse at 0.2 mg/kg, iv measured for 14 days; format: ADME, organism-based; conditions: in vivo
In short: (§4)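 Single iv administration, mouse dose 0.2 mg·kg-1. CL reported in L/h/kg and as % liver blood flow; Vss in L/kg.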

[46] = Volume of distribution at steady state in CD1 mouse at 0.2 mg/kg, iv measured for 14 days; format: ADME, organism-based; conditions: in vivo, read-out: Vdss; in short: as §4
[47] = Oral bioavailability in CD1 mouse at 0.5 mg/kg measured for 14 days; format: ADME, organism-based; conditions: in vivo; in short: as §3
[48] = Half life in rat at 0.5 mg/kg, po measured for 14 days; format: ADME, organism-based; conditions: in vivo
[49] = Oral bioavailability in dog at 0.5 mg/kg measured for 14 days; format: ADME, organism-based, Canis lupus familiaris; conditions: in vivo
[50] = Oral bioavailability in rat at 0.5 mg/kg measured for 14 days; format: ADME, organism-based; conditions: in vivo
[51] = Half life in dog at 0.5 mg/kg, po measured for 14 days; format: ADME, organism-based, Canis lupus familiaris; conditions: in vivo; in short: as §3
[52] = Clearance in dog at 0.2 mg/kg, iv measured for 14 days; format: ADME, organism-based, Canis lupus familiaris; conditions: in vivo; in short: as §4
[53] = Tmax in CD1 mouse at 0.5 mg/kg, po measured for 14 days; format: ADME, organism-based; conditions: in vivo; in short: as §3
[54] = Protein binding in brain (unknown origin); format: ADME, tissue-based; conditions: read-out: PB
Plasmodium falciparum [55] = assay: Antiplasmodial activity against Plasmodium falciparum 3D7 infected in human erythrocytes engrafted in NOD-SCID IL-2Rgamma null mouse assessed as reduction in blood parasitemia at 10 to 30 mg/kg, po administered as single dose via gavage measured on day 4 post treatment by flow cytometry; format: functional, organism-based
In short: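 Human-erythrocyte-engrafted SCID mice infected with P. falciparum 3D7 received one oral dose (1, 3, 10 or 30 mg·kg-1) on day 3 post-infection. Parasitemia was followed by flow cytometry, with a quantification limit of 0.01; vehicle controls n=3.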

Plasmodium falciparum [56] = assay: Antiplasmodial activity against Plasmodium falciparum 3D7 infected in human erythrocytes engrafted in NOD-SCID IL-2Rgamma null mouse assessed as reduction in peripheral blood parasitemia administered as single dose via oral gavage measured on […] by flow cytometry; format: functional, organism-based; in short: as §1
[57] = Cmax in NOD-SCID IL-2Rgamma null mouse at 10 mg/kg measured up to 5 days; format: ADME, organism-based; parameters: dose 10 mg/kg; conditions: in vivo
[58] = molecular target: Voltage-gated inwardly rectifying potassium channel KCNH2 (Homo sapiens, UniProt Q12809); assay: Inhibition of human ERG
Sequence of Voltage-gated inwardly rectifying potassium channel KCNH2 (Q12809 whole entry): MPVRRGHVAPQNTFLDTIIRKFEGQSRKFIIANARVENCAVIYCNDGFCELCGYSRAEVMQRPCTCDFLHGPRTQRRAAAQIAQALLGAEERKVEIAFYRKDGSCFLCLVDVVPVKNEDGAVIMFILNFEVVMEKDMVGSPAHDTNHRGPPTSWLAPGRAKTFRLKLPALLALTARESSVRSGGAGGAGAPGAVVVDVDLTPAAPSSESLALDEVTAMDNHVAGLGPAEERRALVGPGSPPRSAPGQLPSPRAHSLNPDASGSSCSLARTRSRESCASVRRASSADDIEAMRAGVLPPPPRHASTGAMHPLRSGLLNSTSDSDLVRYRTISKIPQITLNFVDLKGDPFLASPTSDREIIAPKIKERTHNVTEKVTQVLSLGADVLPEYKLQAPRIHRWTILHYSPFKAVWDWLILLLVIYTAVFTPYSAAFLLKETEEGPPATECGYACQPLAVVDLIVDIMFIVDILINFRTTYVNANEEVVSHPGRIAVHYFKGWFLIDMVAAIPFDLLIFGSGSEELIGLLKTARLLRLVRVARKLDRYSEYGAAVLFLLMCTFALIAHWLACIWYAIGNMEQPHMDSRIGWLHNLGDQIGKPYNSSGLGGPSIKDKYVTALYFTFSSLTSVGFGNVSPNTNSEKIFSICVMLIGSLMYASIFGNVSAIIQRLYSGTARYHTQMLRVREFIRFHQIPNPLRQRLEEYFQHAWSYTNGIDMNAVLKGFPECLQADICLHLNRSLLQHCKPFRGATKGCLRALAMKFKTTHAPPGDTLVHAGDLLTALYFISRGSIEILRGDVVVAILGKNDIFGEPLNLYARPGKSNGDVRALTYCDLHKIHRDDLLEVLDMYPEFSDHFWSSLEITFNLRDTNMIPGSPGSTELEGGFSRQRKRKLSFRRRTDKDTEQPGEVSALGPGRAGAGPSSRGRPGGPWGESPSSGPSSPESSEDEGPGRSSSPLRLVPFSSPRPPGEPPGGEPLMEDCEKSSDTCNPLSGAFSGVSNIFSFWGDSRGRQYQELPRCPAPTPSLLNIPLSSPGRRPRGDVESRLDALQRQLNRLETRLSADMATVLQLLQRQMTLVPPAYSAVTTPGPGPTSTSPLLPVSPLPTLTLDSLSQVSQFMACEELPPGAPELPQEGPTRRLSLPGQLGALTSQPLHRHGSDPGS

C1CCCNCC1 [AZEPANE]
pKa [1]: 8.05

CCN(CC)CCCC(C)Nc1ccnc2cc(Cl)ccc12 (stereo unspecified) [CHLOROQUINE]
ED50 (Plasmodium falciparum [2]): 2.8 mg/kg

O[C@H]1CNCCC[C@@H]1n1c2ccc(C(F)(F)F)cc2c2cc(C(F)(F)F)ccc21
fEC50 (Plasmodium falciparum [3]): 0.17 nM | EC50 (Plasmodium falciparum [3]; Plasmodium falciparum, NF54): 2.4 nM | Activity (Plasmodium falciparum [4]): Active | logP [5]: 4.6 | logD at 1 h [6]: 4.1 | EC50 (Plasmodium falciparum [7]): 0.7 nM | EC50 (Plasmodium falciparum [8]): 2.1 nM | EC50 (Plasmodium falciparum [9]): 0.4 nM | EC50 (Plasmodium falciparum [10]): 3 nM | EC50 (Plasmodium falciparum [11]): 3.4 nM | EC50 (Plasmodium falciparum [12]): 1.3 nM | EC50 (Plasmodium falciparum [13]): 3.2 nM | EC50 (Plasmodium falciparum [14]): 3 nM | Ratio EC50 [15]: 0.3 | Ratio EC50 [16]: 0.9 | Ratio EC50 [17]: 0.2 | Ratio EC50 [18]: 1.2 | Ratio EC50 [19]: 1.4 | Ratio EC50 [20]: 0.5 | Ratio EC50 [21]: 1.3 | Ratio EC50 [22]: 1.3 | fold change (FC) (Plasmodium falciparum [23]): 2 | FC (Plasmodium falciparum [24]): 4.8 | FC (Plasmodium falciparum [25]): 4.5 | fold change (FC) (Plasmodium falciparum [26]): 2 | pKa [1]: 8.05 | solubility kinetic at 24 h [27]: 1.5 µg/mL (≈ 3.6 µM) | solubility kinetic at 24 h [28]: 10 µg/mL (≈ 24 µM) | solubility kinetic at 24 h [29]: 83.5 µg/mL (≈ 201 µM) | microsomal CLint [30]: < 10 µL/min/mg | microsomal CLint [31]: < 10 µL/min/mg | microsomal CLint [32]: < 10 µL/min/mg | microsomal CLint [33]: < 10 µL/min/mg | microsomal CLint [34]: < 10 µL/min/mg | Papp at 4 h, 20 µM [35]: 120 ×10⁻⁶ cm/s | efflux ratio at 4 h, 20 µM [36]: 0.8 | fraction unbound at 1000 ng/mL [37]: 0.035 | fraction unbound at 1000 ng/mL [38]: 0.013 | fraction unbound at 1000 ng/mL [39]: 0.025 | fraction unbound at 1000 ng/mL [40]: 0.026 | blood plasma ratio [41]: 1.5 | blood plasma ratio [42]: 1.6 | remaining at 5 h [43]: 96% | half-life [44]: 86 h | clearance [45]: 2.6 mL/min/kg | Vd [46]: 10 L/kg | bioavailability [47]: 97% | half-life [48]: 160 h | bioavailability [49]: 100% | bioavailability [50]: 72% | half-life [51]: 69 h | clearance [52]: 2.98 mL/min/kg | Tmax [53]: 6 h | fraction unbound [54]: < 0.001 | Activity (Plasmodium falciparum [55]): Active | ED90 (Plasmodium falciparum [2]): 3.6 mg/kg | AUCED90 (Plasmodium falciparum [56]): 2.2 µg.hr/ml/day | Cmax [57]: 1000 nM | IC50 [58]: 1180 nM
